Tests used:
[1] = folding enthalpy; higher = less favourable; fluorescence melt of hairpins on a sequencing array, two-state fit; details: sodium 0.088 M
Summary of the method: (§1)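 Cy3 fluorescence of library hairpins on a sequenced MiSeq flow cell, with annealed Cy3 and quencher oligos, was imaged in 50 mM Na-HEPES pH 8.0, 25 mM NaCl in 2.5 °C steps up to 60 °C. Signals were normalised to pre-quench Cy3 and to control variants. Melting temperature and folding enthalpy came from bootstrapped two-state fits, inverse-variance combined over four replicates. Fitted temperatures were raised by 9.35 °C to match UV melts.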

[2] = melting temperature; fluorescence melt of hairpins on a sequencing array, two-state fit, raised by 9.35 °C to match UV melts; details: sodium 0.088 M
Summary of the method: as §1

Row | Sequence | folding enthalpy [1] | Tm [2]
1 | GAGCGCGGAAACACGCCC (.(((.(....).))).) | -50 kJ/mol | 38.4 °C
2 | GAGCGCGGAAACACGCTC (((((.(....).))))) | -172 kJ/mol | 56.2 °C
3 | GAGCGGCGAAAGCCACTC (((.(((....))).))) | -102 kJ/mol | 58 °C
4 | GAGCGTGCGAAAGCACTC (((..(((....)))))) | -24.4 kJ/mol | 26.9 °C
5 | GAGCGTGGAAACACACCC (.(.(((....))).).) | -79.1 kJ/mol | 25.4 °C
6 | GAGCTAGGAAACTGGCTC ((((.((....)).)))) | -151 kJ/mol | 51.9 °C
7 | GAGCTCACGAAAGTGCTC (((..(((....)))))) | -86.9 kJ/mol | 44.4 °C
8 | GAGCTCGGAAACGAACTC (((.(((....))).))) | -120 kJ/mol | 44.9 °C
9 | GAGCTGCGAAAGCATCTC (((.(((....))).))) | -123 kJ/mol | 46.8 °C
10 | GAGCTGGGAAACCAGCCC (.(((((....))))).) | -47.6 kJ/mol | 46.9 °C
11 | GAGCTGGGAAACCGGTTC ((.(.((....)).).)) | -97.4 kJ/mol | 35.7 °C
12 | GAGCTTGGAAACAAACTC (((.(((....))).))) | -100 kJ/mol | 35.8 °C
13 | GAGGAAACGAAAGTTCTC (((..(((....)))))) | -55.6 kJ/mol | 24.6 °C
14 | GAGGAAGGAAACTTCCCC (.(((((....))))).) | -46.1 kJ/mol | 35.2 °C
15 | GAGGAAGGAAACTTTCTC (((.(((....))).))) | -121 kJ/mol | 35.3 °C
16 | GAGGACCCGAAAGGGCTC (((..(((....)))))) | -50.1 kJ/mol | 33.9 °C
17 | GAGGACCGAAAGGTTCTC (((.(((....))).))) | -147 kJ/mol | 59.4 °C
18 | GAGGACGAAAGTCACCTC ((((((....)))..))) | -54.1 kJ/mol | 36.2 °C
19 | GAGGACGAAAGTCGGCTC ((((((....)))..))) | -69.8 kJ/mol | 45.6 °C
20 | GAGGAGCCGAAAGGCCTC (((..(((....)))))) | -47.9 kJ/mol | 41.9 °C
21 | GAGGAGCGAAAGCTTCTC (((.(((....))).))) | -139 kJ/mol | 57.2 °C
22 | GAGGAGGGAAACCTCCTC (((((((....))))))) | -140 kJ/mol | 65.3 °C
23 | GAGGATACGAAAGTACTC (((..(((....)))))) | -41.6 kJ/mol | 26.8 °C

Row | Sequence | folding enthalpy [1] | Tm [2]
24 | GAGGATGCGAAAGCACTC (((..(((....)))))) | -59.2 kJ/mol | 34.9 °C
25 | GAGGATGGAAACATCCTC (((((((....))))))) | -208 kJ/mol | 61.3 °C
26 | GAGGATGGAAACATCTTC ((.((((....)))).)) | -113 kJ/mol | 38.1 °C
27 | GAGGATGGAAACATTCTC (((.(((....))).))) | -107 kJ/mol | 42.6 °C
28 | GAGGCAGAAATGCCTC ((((((....)))))) | -158 kJ/mol | 60.7 °C
29 | GAGGCCCCGAAAGGGCTC (((..(((....)))))) | -58.9 kJ/mol | 50.7 °C
30 | GAGGCCCGAAAGGGTCTC (((.(((....))).))) | -132 kJ/mol | 67.4 °C
31 | GAGGCCGAAAGGCACTC ((((((....))).))) | -60.8 kJ/mol | 54.1 °C
32 | GAGGCCGAAAGGCGCCTC ((((((....)))..))) | -52 kJ/mol | 42 °C
33 | GAGGCCGAAAGGCGGCTC ((((((....)))..))) | -53.8 kJ/mol | 55.9 °C
34 | GAGGCCGGAAACGGCCCC (.(((((....))))).) | -28.3 kJ/mol | 51.2 °C
35 | GAGGCGCGAAAGCGCTC (((.(((....)))))) | -30.8 kJ/mol | 46.6 °C
36 | GAGGCGGGAAACCGCTTC ((.((((....)))).)) | -66.7 kJ/mol | 51 °C
37 | GAGGCTACGAAAGTACTC (((..(((....)))))) | -42.7 kJ/mol | 23.8 °C
38 | GAGGCTGGAAACGGCTTC ((.((.(....).)).)) | -87.1 kJ/mol | 36.6 °C
39 | GAGGGCGAAAGCCGCCTC ((((((....)))..))) | -40.5 kJ/mol | 36.3 °C
40 | GAGGGCGAAAGCCTACTC ((((((....)))..))) | -46.1 kJ/mol | 41.1 °C
41 | GAGGGCGGAAACGCCTTC ((.((((....)))).)) | -57.8 kJ/mol | 50.5 °C
42 | GAGGGGCGAAAGCCGCTC (((.(((....))).))) | -128 kJ/mol | 69.3 °C
43 | GAGGGGGGAAACCCCTTC ((.((((....)))).)) | -52.3 kJ/mol | 53.5 °C
44 | GAGGTCCGAAAGGAGCTC (((.(((....))).))) | -149 kJ/mol | 69.3 °C
45 | GAGGTCGCGAAAGCGCTC (((..(((....)))))) | -39.9 kJ/mol | 35.1 °C
46 | GAGGTGCGAAAGCACTC (((.(((....)))))) | -41.9 kJ/mol | 48.3 °C

Row | Sequence | folding enthalpy [1] | Tm [2]
47 | GAGGTGGGAAACCACCCC (.(((((....))))).) | -44.6 kJ/mol | 44.6 °C
48 | GAGGTGGGAAACTGCCTC ((((..(....)..)))) | -132 kJ/mol | 42.7 °C
49 | GAGGTTACGAAAGTACTC (((..(((....)))))) | -59.9 kJ/mol | 27.9 °C
50 | GAGGTTGGAAACAACTTC ((.((((....)))).)) | -101 kJ/mol | 43.4 °C
51 | GAGTAAACGAAAGTTCTC (((..(((....)))))) | -58.1 kJ/mol | 30.1 °C
52 | GAGTACGAAAGTAACTC ((((((....))).))) | -97.7 kJ/mol | 45.4 °C
53 | GAGTACGAAAGTAAGCTC ((((((....)))..))) | -62.2 kJ/mol | 29.3 °C
54 | GAGTACGAAAGTACCTC ((((((....))).))) | -60.5 kJ/mol | 47 °C
55 | GAGTACGAAAGTACTC ((((((....)))))) | -149 kJ/mol | 64.8 °C
56 | GAGTACGAAAGTAGTCTC ((((((....)))..))) | -97.9 kJ/mol | 49.2 °C
57 | GAGTACGAAAGTATCTC ((((((....))).))) | -112 kJ/mol | 41.9 °C
58 | GAGTACGAAAGTATTCTC ((((((....)))..))) | -115 kJ/mol | 42.6 °C
59 | GAGTACGGAAACGTGTTC ((..(((....)))..)) | -43.8 kJ/mol | 22.2 °C
60 | GAGTATACGAAAGTACTC (((..(((....)))))) | -65.7 kJ/mol | 34 °C
61 | GAGTATCCGAAAGGACTC (((..(((....)))))) | -59.2 kJ/mol | 29.2 °C
62 | GAGTATGGAAACATACCC (.(((((....))))).) | -81 kJ/mol | 31.4 °C
63 | GAGTATGGAAACGTACTC (((((.(....).))))) | -138 kJ/mol | 43.5 °C
64 | GAGTCAGAAATGACTC ((((((....)))))) | -105 kJ/mol | 54.6 °C
65 | GAGTCAGGAAACCGACTC (((((.(....).))))) | -154 kJ/mol | 46.6 °C
66 | GAGTCCGAAAGGAACCTC ((((((....)))..))) | -69.1 kJ/mol | 33 °C
67 | GAGTCCGAAAGGAGCCTC ((((((....)))..))) | -59.7 kJ/mol | 34 °C
68 | GAGTCCGAAAGGAGTCTC ((((((....)))..))) | -105 kJ/mol | 54.5 °C
69 | GAGTCCGCGAAAGCGCTC (((..(((....)))))) | -31.8 kJ/mol | 24.8 °C

Row | Sequence | folding enthalpy [1] | Tm [2]
70 | GAGTCCGGAAACAGACTC (((((.(....).))))) | -130 kJ/mol | 41.6 °C
71 | GAGTCGCGAAAGCGCTC (((.(((....)))))) | -64.4 kJ/mol | 54.6 °C
72 | GAGTCGGGAAACCGACCC (.(((((....))))).) | -45 kJ/mol | 42 °C
73 | GAGTCTGCGAAAGCACTC (((..(((....)))))) | -62.1 kJ/mol | 30.4 °C
74 | GAGTCTGGAAACAGGCTC (((.(((....))).))) | -184 kJ/mol | 52.2 °C
75 | GAGTGCCCGAAAGGGCTC (((..(((....)))))) | -27.9 kJ/mol | 35.5 °C
76 | GAGTGCGAAAGCACGCTC ((((((....)))..))) | -45.7 kJ/mol | 66.7 °C
77 | GAGTGCGAAAGCAGCTC ((((((....))).))) | -83.2 kJ/mol | 51.3 °C
78 | GAGTGCGAAAGCATACTC ((((((....)))..))) | -73.1 kJ/mol | 43.1 °C
79 | GAGTGCGGAAACGTACTC ((((.((....)).)))) | -181 kJ/mol | 53.9 °C
80 | GAGTGGCGAAAGCCCCTC (((.(((....))).))) | -83.4 kJ/mol | 48.3 °C
81 | GAGTGGGAAACCACTC ((((((....)))))) | -141 kJ/mol | 60.7 °C
82 | GAGTGGGCGAAAGCCCTC (((..(((....)))))) | -34.6 kJ/mol | 34 °C
83 | GAGTGGGGAAACCCACCC (.(((((....))))).) | -50.9 kJ/mol | 42.7 °C
84 | GAGTGTACGAAAGTACTC (((..(((....)))))) | -49.1 kJ/mol | 32.8 °C
85 | GAGTGTGGAAACGCATTC ((.((.(....).)).)) | -79.6 kJ/mol | 28.5 °C
86 | GAGTTACGAAAGTACTC (((.(((....)))))) | -106 kJ/mol | 43.2 °C
87 | GAGTTACGAAAGTAGCTC (((.(((....))).))) | -144 kJ/mol | 51.2 °C
88 | GAGTTCCGAAAGGACCTC (((.(((....))).))) | -120 kJ/mol | 47.2 °C
89 | GAGTTCGGAAACAAACTC (((((.(....).))))) | -115 kJ/mol | 34 °C
90 | GAGTTGGGAAACCAATTC ((.((((....)))).)) | -120 kJ/mol | 40 °C
91 | GAGTTGGGAAACTAGCTC (((.(.(....).).))) | -62.9 kJ/mol | 29 °C

— the array DNA melting data of Ke et al. (doi:10.1101/2024.01.08.574731)
